Measurements reported in ChEMBL document CHEMBL5136969, “A niclosamide-tobramycin hybrid adjuvant potentiates cefiderocol against P. aeruginosa” (2021).
Active and inactive are the calls of the source. The calls are words filed in the database; no cut-off is given here.

Key:
Enterobacter cloacae = assay: Antibacterial activity against Enterobacter cloacae 117029 assessed as reduction in bacterial growth after 18 hrs by microbroth dilution method; assay type: functional
In short: (§1)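 CLSI microbroth dilution in MHB. Overnight cultures were adjusted to 0.5 McFarland in saline, diluted 1:50, and inoculated at about 5 × 10^5 CFU/mL. Agents were 2-fold serially diluted and incubated 18 h at 37 °C. MIC is the lowest concentration without visible turbidity, confirmed by absorbance at 590 nm. Medium with and without cells served as controls.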

Pseudomonas aeruginosa [1] = assay: Antibacterial activity against MDR clinical isolate Pseudomonas aeruginosa PA259 assessed as potentiation of cefiderocol antibacterial activity by measuring FIC index after 18 hrs by microbroth dilution method; assay type: functional
In short: (§2)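 Checkerboard in MHB. Cefiderocol was 2-fold serially diluted along one axis and the adjuvant along the other. Inoculum was prepared from 0.5 McFarland saline suspensions diluted 1:50 in MHB, giving about 5 × 10^5 CFU/mL final. Plates ran 18 h at 37 °C, with turbidity confirmed at 590 nm. FIC = combination MIC ÷ MIC alone for each agent, and FIC index = sum of both. Interpretation: ≤0.5 synergy, >0.5–4 additive, >4 antagonism.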

Pseudomonas aeruginosa [2] = assay: Antibacterial activity against MDR clinical isolate Pseudomonas aeruginosa PA86052 assessed as reduction in bacterial growth after 18 hrs in presence of cefiderocol by microbroth dilution method; assay type: functional; in short: as §2
Escherichia coli [3] = assay: Antibacterial activity against Escherichia coli 94474 assessed as potentiation of cefiderocol antibacterial activity by measuring FIC after 18 hrs by microbroth dilution method; assay type: functional
In short: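 Checkerboard in Mueller-Hinton broth: cefiderocol 2-fold diluted on one axis, adjuvant 2-fold on the other. Overnight cultures were adjusted to 0.5 McFarland in saline, diluted 1:50 in MHB, and inoculated at about 5 × 10^5 CFU/mL. Incubation was 18 h at 37 °C. Turbidity was read visually and confirmed at 590 nm. FIC index = FIC of antibiotic + FIC of adjuvant; ≤0.5 synergy, >4 antagonism.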

Pseudomonas aeruginosa [4] = assay: Antibacterial activity against MDR clinical isolate Pseudomonas aeruginosa PA88949 assessed as reduction in bacterial growth after 18 hrs by microbroth dilution method; assay type: functional
In short: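 Broth microdilution per CLSI in Mueller-Hinton broth (MHB). Overnight cultures were adjusted to 0.5 McFarland in saline, diluted 1:50 in MHB, and added at about 5 × 10^5 CFU/mL final to equal volumes of 2-fold serial dilutions of agent. Incubation was 18 h at 37 °C. MIC was the lowest concentration with no visible turbidity, confirmed by absorbance at 590 nm.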

Acinetobacter baumannii = assay: Potentiation of chloamphenicol-induced antibiotic activity against Acinetobacter baumannii ATCC 17978 assessed as MIC fold reduction at 8 ug/ml after 18 hrs by microbroth dilution method; assay type: functional; conditions: dose 8 µg/ml
In short: (§3)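 Adjuvant held at a fixed 8 μg/mL while the antibiotic was 2-fold serially diluted in Mueller-Hinton broth (MHB), per CLSI microbroth dilution. Overnight cultures were adjusted in saline to 0.5 McFarland, then diluted 1:50 in MHB to about 5 × 10^5 CFU/mL final, and incubated 18 h at 37 °C. MIC was the lowest concentration with no visible turbidity, confirmed at 590 nm. Fold potentiation = MIC alone / MIC with adjuvant.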

Escherichia coli [5] = assay: Antibacterial activity against Escherichia coli 94393 assessed as reduction in bacterial growth after 18 hrs by microbroth dilution method; assay type: functional; in short: as §1
Pseudomonas aeruginosa [6] = assay: Potentiation of ceftolozane-induced antibiotic activity against MDR clinical isolate Pseudomonas aeruginosa PA264 assessed as MIC fold reduction at 8 ug/ml after 18 hrs by microbroth dilution method; assay type: functional, organism-based; conditions: dose 8.0 µg/ml; in short: as §3

In the case of `NC[C@H]1O[C@H](O[C@H]2[C@H](OCCCCc3cn(-c4ccc(NC(=O)c5cc(Cl)ccc5O)cc4)nn3)[C@@H](O[C@H]3O[C@H](CO)[C@@H](O)[C@H](N)[C@H]3O)[C@H](N)C[C@@H]2N)[C@H](N)C[C@@H]1O`, the MIC (Enterobacter cloacae) is reported as > 128 mg/L, the FIC (Pseudomonas aeruginosa [1]) is reported as 0.031 and the MIC (Pseudomonas aeruginosa [2]) is reported as 0.25 mg/L. For the same compound, the FIC (Escherichia coli [3]) was 0.25, the MIC (Pseudomonas aeruginosa [4]) was > 128 mg/L and the “fold change (FC)” value (Acinetobacter baumannii) was 4. For the same compound, the MIC (Escherichia coli [5]) was > 128 mg/L and the Activity (Pseudomonas aeruginosa [6]) was “Active”.
